Measured values reported in ChEMBL document CHEMBL2169874, “Design, synthesis, and pharmacological evaluation of novel hybrid compounds to treat sickle cell disease symptoms. part II: furoxan derivatives” (J Med Chem, 2012).
Active and inactive are the calls of the source. No cut-off for these calls is given here.

Key:
[1] = system: Mus musculus; assay: Antinociceptive activity in Swiss albino mouse assessed as inhibition of acetic-acid induced abdominal constriction at 100 umol/kg, po administered 1 hr prior to acetic-acid challenge measured after 10 mins relative to vehicle-treated control; format: functional; conditions: Abdomen
How it was run: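 Mice dosed orally at 100 μmol/kg as a suspension in 5% arabic gum in saline. 0.6% acetic acid (0.1 mL/10 g) given ip 1 h later. Starting 10 min after injection, constrictions per animal counted for 20 min. Vehicle controls received an equal volume. Expressed as % inhibition vs vehicle group; mean ± SEM, 10 animals per group; Student's t test.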

[2] = system: Mus musculus; assay: Mutagenicity in Swiss mouse assessed as micronucleated reticulocytes in peripheral blood at 50 mg/kg, po after 30 hrs by micronucleus test; format: toxicity, organism-based; design: dose 50 mg/kg, route oral; conditions: in vivo
How it was run: (§1)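 Swiss mice of both sexes (25−30 g), 10 per group, gavaged at 25, 50 or 100 mg/kg. Negative control: 1% CMC/0.2% Tween by gavage; positive control: cyclophosphamide 50 mg/kg ip. Blood collected 30 h later, slides prestained with acridine orange. 1000 reticulocytes scored per animal for micronucleated cells; mean with SD.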

[3] = system: Mus musculus; assay: Mutagenicity in Swiss mouse assessed as micronucleated reticulocytes in peripheral blood at 100 mg/kg, po after 30 hrs by micronucleus test; format: toxicity, organism-based; design: dose 100 mg/kg, route oral; conditions: in vivo; how it was run: as §1
[4] = system: K562; assay: Upregulation of gamma-globin mRNA expression in human K562 cells at 5 uM after 24 to 96 hrs by qRT-PCR analysis relative to control; format: functional, cell-based
How it was run: (§2)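 K562 cells in DMEM with 10% FBS, penicillin/streptomycin, 37 °C, 5% CO2, seeded at 1 × 10^7 cells/100 mL. Treated at 5−100 μM for 24, 48, 72 or 96 h. γ-globin mRNA by SYBR Green qRT-PCR, normalized to β-actin and GAPDH, vs vehicle control (DMSO, or water for HU). Mean ± SEM, n = 5; ANOVA with Dunnett's test.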

[5] = system: Mus musculus; assay: Mutagenicity in Swiss mouse assessed as micronucleated reticulocytes in peripheral blood at 25 mg/kg, po after 30 hrs by micronucleus test; format: toxicity, organism-based; design: dose 25 mg/kg, route oral; conditions: in vivo; how it was run: as §1
[6] = system: K562; assay: Upregulation of gamma-globin mRNA expression in human K562 cells at 100 uM after 96 hrs by qRT-PCR analysis relative to control; format: functional; how it was run: as §2
[7] = Induction of nitrite release at 10^-4 M after 1 hr by Griess method in presence of L-cysteine; format: physicochemical; conditions: 100 µM
[8] = system: K562; assay: Upregulation of gamma-globin mRNA expression in human K562 cells at 5 uM after 96 hrs by qRT-PCR analysis relative to control; format: functional; how it was run: as §2
[9] = system: K562; assay: Upregulation of beta-soluble guanilate cyclase mRNA expression in human K562 cells at 5 and 30 uM from 24 to 96 hrs by qRT-PCR analysis relative to control; format: functional, cell-based
How it was run: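 K562 cells in DMEM with 10% FBS, penicillin/streptomycin, 37 °C, 5% CO2, seeded at 1 × 10^7 cells/100 mL. Treated at 5 or 30 μM for 24, 48, 72, 96 h. β-sGC mRNA by SYBR Green qRT-PCR, normalized to β-actin and GAPDH, vs DMSO control. Mean ± SEM, n = 5; Mann−Whitney test.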

[10] = system: K562; assay: Upregulation of gamma-globin mRNA expression in human K562 cells at 5 uM after 24 hrs by qRT-PCR analysis relative to control; format: functional, cell-based; how it was run: as §2

Activity [7] [%] | Structure (SMILES) | inhibition [1] | also measured
– | NC(=O)NO [HYDROXYUREA] | inactive | Activity [2]: 15; Activity [3]: 33.7; Activity [4]: inactive; Activity [5]: 9.9; fold change (FC) [6]: 1.77
14.8 | O=C1c2ccccc2C(=O)N1Cc1c(-c2ccccc2)no[n+]1[O-] | inactive | –
28.2 | O=C(NCCOc1no[n+]([O-])c1S(=O)(=O)c1ccccc1)c1ccc(N2C(=O)c3ccccc3C2=O)cc1 | inactive | –
28.1 | O=C1c2ccccc2C(=O)N1c1ccc(S(=O)(=O)NCCOc2no[n+]([O-])c2S(=O)(=O)c2ccccc2)cc1 | – | inhibition in vivo at 100 µmol/kg [1]: 36%
9.5 | O=C1c2ccccc2C(=O)N1CCOc1c(S(=O)(=O)c2ccccc2)no[n+]1[O-] | – | fold change (FC) [8]: 2.8; inhibition in vivo at 100 µmol/kg [1]: 43%; Activity [2]: 5.5; Activity [9]: inactive; Activity [3]: 6.7; Activity [5]: 4; Activity [10]: Active
– | Cc1c(N(C)CS(=O)(=O)O)c(=O)n(-c2ccccc2)n1C | Active | –
13.2 | O=C(OCc1c(-c2ccccc2)no[n+]1[O-])c1cccc(N2C(=O)c3ccccc3C2=O)c1 | inactive | –
9.7 | O=C(OCc1c(-c2ccccc2)no[n+]1[O-])c1ccccc1N1C(=O)c2ccccc2C1=O | inactive | –
10.6 | O=C(OCc1c(-c2ccccc2)no[n+]1[O-])c1cc(N2C(=O)c3ccccc3C2=O)ccc1O | inactive | –

Structure (SMILES) | Activity [7] [%] | inhibition [1] | also measured
O=[N+]([O-])O[C@H]1CO[C@H]2[C@@H]1OC[C@H]2O[N+](=O)[O-] [ISOSORBIDE DINITRATE] | 11.6 | – | –
